Assay results published in article PMC9939723 (Redox Biology, 2023).
“And” between values parts separate entries of the source, which are not always exact repeats. Equal values may be shown once. Read-outs that look alike come from different tables or passages of the source.

Key:
[1] = target: T1, purified rat liver TrxR (Rattus norvegicus, UniProt O89049); conditions: read-out: IC50 purified TrxR activity; previous report ref 38; cited from earlier work
T1 sequence (O89049 1-499): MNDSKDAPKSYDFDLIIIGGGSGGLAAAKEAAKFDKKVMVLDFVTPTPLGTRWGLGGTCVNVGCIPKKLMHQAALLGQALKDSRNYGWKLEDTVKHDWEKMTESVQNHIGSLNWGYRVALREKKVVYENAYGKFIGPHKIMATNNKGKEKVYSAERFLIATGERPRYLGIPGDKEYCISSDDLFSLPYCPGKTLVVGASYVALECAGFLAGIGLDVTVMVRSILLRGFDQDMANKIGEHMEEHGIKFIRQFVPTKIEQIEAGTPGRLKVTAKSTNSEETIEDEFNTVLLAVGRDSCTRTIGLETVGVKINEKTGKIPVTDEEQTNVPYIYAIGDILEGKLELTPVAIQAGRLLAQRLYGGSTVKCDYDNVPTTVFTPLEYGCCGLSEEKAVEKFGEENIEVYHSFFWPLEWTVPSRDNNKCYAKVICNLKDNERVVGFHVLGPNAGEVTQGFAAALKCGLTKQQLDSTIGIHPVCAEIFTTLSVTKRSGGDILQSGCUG

[2] = test system: CRAB-induced peritonitis; assay: Murine peritonitis infection model; assay type: in vivo, BALB/c mice
Outline: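 Male (n = 8/group) and female (n = 12/group) BALB/c mice, 18–22 g, infected i.p. with 200 μL CRAB (1 × 10^9 cfu/mL). Single i.p. dose of 5 mg/kg given 1 h post-infection; PBS as control. Survival followed for 72 h. Experiment repeated three times.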

[3] = test system: carbapenem-resistant Klebsiella pneumonia (BAA-1705); assay: MIC by microbroth dilution against CRKP; assay type: cell-based; conditions: 24 h incubation
Outline: (§1)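 Broth microdilution per CLSI guidelines in 96-well plates. Incubated 37 °C for 24 h, then read on a microplate reader.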

[4] = test system: CRAB; assay: Checkerboard microdilution assay, antibiotic with gold complexes; assay type: cell-based, Acinetobacter baumannii; conditions: for FIC index / MIC of antibiotic: CRAB; for MIC: Acinetobacter baumannii; for MIC of antibiotic: antibiotic alone
Outline: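 Checkerboard in 96-well plates. Inoculum diluted per the CLSI broth microdilution method. Gold complex 0–20 μM crossed with antibiotic 0–240 μM. Growth inhibition read as OD600 on a plate reader.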

[5] = target: TrxR in CRAB (Acinetobacter baumannii, UniProt A0A0G4QN87); assay: Cellular TrxR activity assay; assay type: cell-based; conditions: read-out: IC50 inhibition of TrxR activity in CRAB; 2 h treatment of bacteria
Outline: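 Cultures at OD600 0.4–0.6 exposed to 0, 0.5, 1, 2, 5, 10, 20 μM for 2 h. Pellets washed three times in PBS and normalised to OD600 0.7 ± 0.02. TrxR assayed with a kit: NADPH-driven DTNB reduction, 2-vinylpyridine added to block GSH, activity from the rate of TNB increase at 412 nm on a plate reader.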

[6] = test system: vancomycin-intermediate Staphylococcus aureus (ATCC 700699); assay: MIC by microbroth dilution against VISA; assay type: cell-based; conditions: 24 h incubation
Outline: as §1

[7] = test system: TrxB expression in CRAB; assay: TrxB expression by qPCR; assay type: cell-based, Acinetobacter baumannii; conditions: 2 h
Outline: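 Bacteria at initial OD600 0.4–0.5 exposed to compound and shaken 2 h at 37 °C. Total RNA extracted with a kit (lysis buffer, chloroform). TrxB mRNA measured by qPCR with 16S as internal control, 2^−ΔΔCt method, in triplicate.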

[8] = test system: carbapenem-resistant Escherichia coli (BAA-2140); assay: MIC by microbroth dilution against CREco; assay type: cell-based; conditions: 24 h incubation
Outline: as §1

[9] = test system: carbapenem-resistant Pseudomonas aeruginosa (BAA-2108); assay: MIC by microbroth dilution against CRPA; assay type: cell-based; conditions: 24 h incubation
Outline: as §1

[10] = test system: carbapenem-resistant Acinetobacter baumannii (CRAB); assay: MIC by microbroth dilution against CRAB; assay type: cell-based; conditions: 24 h incubation
Outline: as §1

Chain of TrxR in CRAB (A0A0G4QN87 1-315): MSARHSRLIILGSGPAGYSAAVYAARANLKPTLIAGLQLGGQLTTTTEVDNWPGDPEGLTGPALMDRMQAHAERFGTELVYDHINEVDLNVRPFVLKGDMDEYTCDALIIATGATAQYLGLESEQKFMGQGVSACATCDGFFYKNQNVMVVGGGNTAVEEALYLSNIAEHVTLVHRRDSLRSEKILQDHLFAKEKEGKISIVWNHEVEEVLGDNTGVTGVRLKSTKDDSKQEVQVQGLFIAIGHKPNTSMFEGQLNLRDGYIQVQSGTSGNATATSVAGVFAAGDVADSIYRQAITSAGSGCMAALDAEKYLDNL

Structure (SMILES)	IC50 [1]	mice surviving to 34 h ([2]; female BALB/c, n = 12, i.p. 5 mg/kg 1 h after infection)	mice surviving to 24 h ([2]; male BALB/c, n = 8, single i.p. 5 mg/kg 1 h after infection)	MIC CRKP [3]	FIC index ([4]; gold complex in combination with cefotaxime)	FIC index ([4]; gold complex in combination with imipenem)	IC50 [5]	MIC VISA [6]	expression of TrxB (mRNA) [7]	MIC CREco [8]	MIC CRPA [9]	MIC CRAB [10]	MIC ([4]; read-out: MIC of cefotaxime in the presence of H7)	MIC ([4]; read-out: MIC of cefotaxime in the presence of H8)	MIC of antibiotic [4]
CC(=O)OC[C@H]1O[C@@H]([S-])[C@H](OC(C)=O)[C@@H](OC(C)=O)[C@@H]1OC(C)=O.CCP(CC)CC.[Au+] [Auranofin]	0.0826 µM	seven of the twelve mice	four of the eight mice	40 μM and 27.12 μg/mL	0.625	0.75	6.31 µM	0.34 μg/mL and 0.5 μM	no effect	40 μM and 27.12 μg/mL	40 μM and 27.12 μg/mL	20 μM and 13.56 μg/mL	–	–	–
CO/N=C(\C(=O)N[C@@H]1C(=O)N2C(C(=O)O)=C(COC(C)=O)CS[C@H]12)c1csc(N)n1 [Cefotaxime]	–	–	–	–	–	–	–	–	–	–	–	–	30 µM	30 µM	240 µM
C[C@@H](O)[C@H]1C(=O)N2C(C(=O)O)=C(SCCN=CN)C[C@H]12 [Imipenem]	–	–	–	–	–	–	–	–	–	–	–	–	–	–	240 µM
